Screening data: PubChem, several laboratories
Only a selection was taken, and hits are over-represented in it overall.
Dynein transport = inhibitors of GR-EGFP nuclear translocation, primary screen, dynein cargo transport inhibitor project, imaging, high-content, 3617.4 mouse cells; test concentration mostly 20 µM; stimulated with dexamethasone, 1 µM; active compounds read low; z-score, hits read low; 220,000 tested, 0.47% active;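 active = plate z-score of nuclear minus cytoplasmic receptor signal below a set negative limit, without overly bright fluorescence or cell loss, cut at about -3.5 in these data, passing the limit was not always enough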;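 note: z-score of nuclear minus cytoplasmic ring GR-EGFP intensity difference per well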
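Also added – dexamethasone, 1.0 µM final · Buffer or medium – tet-free, stripped-serum medium · Schedule – induction 48 h, compound 1 h, agonist 30 min · Detection – formaldehyde fixation, Hoechst nuclear stain, 10x automated fluorescence imaging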
CHOP inh = inhibitors of CHOP promoter induction, primary screen, cell-based, unfolded protein response, luciferase reporter. CHO-K1 CHOP-promoter luciferase, tunicamycin-induced, 15-18 h. inhibition, % at 10 µM. 220,000 tested, 3.8% active. AID 2732, 2010;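 active = compounds that reduced the stress-induced luciferase reporter signal by more than about 70% of percent inhibition, limit read from the data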
UPR XBP1 act = activators of adaptive XBP1 UPR arm, primary screen, cell-based, CHO-XBP1 luciferase reporter, luminescence, uHTS; IRE1-XBP1 UPR activation; percent of tunicamycin response, DMSO as zero; activation, % at 20 µM; 330,000 tested, 0.33% active; AID 463104, 2010;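 active = versus positive control, 20 µM dose yields 30% or more activation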
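Signal: luciferase luminescence; Assay system: CHO-XBP1 luciferase reporter cells; Amount: one thousand reporter cells per well; Dosing: 20 µM single concentration, DMSO 1%; Benchmarks: high control tunicamycin 10 µg/mL final, low control DMSO vehicle only; Schedule: 6 h compound exposure at 37 °C, 5% CO2; Evaluation: percent activation relative to tunicamycin reference.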
Lmaj promast = Leishmania major promastigote growth inhibition, primary screen; Leishmania major promastigotes, resazurin fluorescence viability; AID 1063, 2008; 200,000 tested, 9% active; inhibition, % at 10 µM; in the data active = inhibition above about 50%;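 note: promastigotes grown with compound for 44 hours at 28 °C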
CHOP UPR activ = activators of apoptotic CHOP UPR arm, primary screen, cell-based, CHO-CHOP luciferase reporter, luminescence, uHTS; UPR activation; percent of tunicamycin response over DMSO baseline; activation, % at 10 µM; 330,000 tested, 0.34% active; AID 449763, 2010;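 active = at 10 µM dose, activation of 40% or more, normalized to positive control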
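Assay system: CHO cells with stable CHOP pathway luciferase reporter; Buffer or medium: F12 plus 10% serum; Times: 16-18 h cell attachment, then 6 h compound exposure, 37 °C; Signal: luciferase luminescence; Read-out basis: percent activation relative to tunicamycin control; Control set: tunicamycin high control, DMSO low control.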
T cruzi inh = inhibitors of intracellular T. cruzi growth, primary screen, luminescence, NIH3T3 host cells. T. cruzi beta-gal in NIH3T3, 90 h. inhibition, % (test concentration not listed). 300,000 tested, 1.4% active. AID 1885, 2009;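 active = mean inhibition across valid replicates above about 55%, limit read from the data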;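 note: signal also drops with host cell toxicity which is not excluded here; higher percent means less beta-gal luminescence so fewer parasites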
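System – NIH/3T3 host cells with β-galactosidase reporter T. cruzi · Doses – single 50 nL compound addition per well in DMSO · Reagent – 5000 T. cruzi trypomastigotes/well · Medium – Low-serum DMEM with 2% FBS · Timing – ≥90 h infection period, 3 h prior cell attachment · Evaluation – parasite load inhibition, % · Technique – GalScreen luminescence, 60 min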
A number is an active result; - = inactive; . = no result shown; ! = a repeat was not active.

SMILES	Dynein transport	CHOP inh	UPR XBP1 act	Lmaj promast	CHOP UPR activ	T cruzi inh
S=C(Nc1ccccc1)NC1CCN(Cc2ccccc2)CC1	-	-	-	91	-	-
Cc1cc([N+](=O)[O-])ccc1NC(=O)Nc1ccc(F)cc1F	-	-	-	66.5	-	55.1
CCOC(=O)N/N=C(/C)c1cccc(-n2cnnn2)c1	-	-	-	-	-	-
CCCCc1sc(-c2c(C#N)c(N)nc3c2CCCCC3)cc1[N+](=O)[O-]	-	-	-	-	-	55.0
Cc1ccc(NC(=O)CSc2ncn(-c3ccccc3)n2)cc1C	-	-	-	97	-	-
COc1ccc2nc(C)cc(N/N=C/c3cccc(OC)c3O)c2c1	.	.	-	.	-	-
CC(=O)Nc1nc(C)c(-c2csc(Nc3ccc(O)cc3)n2)s1	-	-	-	63	-	.
O=C1CCCN1c1ccc(S(=O)(=O)NCCOc2ccccc2)cc1	-	-	-	-	-	-
Cc1ccc(S(=O)(=O)Oc2cccc(/C=N/n3cnnc3)c2)cc1	-	-	-	67	-	-
CC(C)(C)C(=O)Nc1sc2c(c1-c1nc3ccccc3[nH]1)CCCC2	-	82.8	-	-	-	-
Cc1cc2nc(CCN(Cc3cccnc3)C(=S)Nc3ccc(F)cc3)[nH]c2cc1C	-	-	-	-	-	61
COc1cc(C(=O)Nc2ccc(N3CCCS3(=O)=O)cc2)c([N+](=O)[O-])cc1OC	.	.	-	.	-	-
Cc1ccc(C)c(-n2c3nc(=O)[nH]c(=O)c-3cc3cc([N+](=O)[O-])ccc32)c1	-	-	.	97	.	.
COc1cccc(-n2c(SCC(N)=O)nnc2-c2ccncc2)c1	-	-	-	-	-	-
C/C(=N\NC(=O)C(C)Sc1ccccc1)c1ccc([N+](=O)[O-])cc1 (stereo unspecified)	.	.	-	.	-	-
COc1ccc(C(=O)NCC(c2ccc(F)cc2)N2CCOCC2)cc1S(=O)(=O)N1CCCC1 (stereo unspecified)	-	-	-	-	-	-
CC1=C(C(=O)Nc2cccnc2)C(c2cccnc2)n2nc(-c3cccs3)nc2N1 (stereo unspecified)	-	-	-	84	-	-
CC(C)C(=O)NC(c1ccc([N+](=O)[O-])cc1)c1c(O)ccc2ccccc12 (stereo unspecified)	-	-	-	97	-	-
COc1cc(OC)cc(C(=O)N[C@H](C(=O)Nc2cc(F)ccc2C)C(C)C)c1	.	.	-	.	-	-
Cn1nc(C(=O)NNC(=O)C(CCC(N)=O)NS(=O)(=O)c2ccc(Cl)cc2)c2ccccc2c1=O (stereo unspecified)	.	.	-	.	-	.
COC(=O)c1sccc1NC(=O)c1ccc(Br)o1	-	87.7	-	-	-	-
CCOc1ccc(NC(=O)CN2C(=O)NC3(CCCCCC3)C2=O)cc1	.	.	-	.	-	.
COC(=O)c1ccc(NC2c3ncccc3C(=O)N2Cc2cccs2)cc1 (stereo unspecified)	-	-	-	-	-	-
COc1ccc(N2CCN(C(=S)Nc3cccc(OC)c3)CC2)cc1	.	.	-	.	-	-
COc1ccc(NC(=S)N(Cc2cccnc2)Cc2cc3cc(OC)c(OC)cc3[nH]c2=O)cc1	-	-	-	-	-	-
COc1ccc(OC)c(N(CC(=O)Nc2ccc3c(c2)OCO3)S(=O)(=O)c2ccccc2)c1	-	-	-	99.7	-	-
OCCN1CCN(CCSc2ccccc2)CC1	-	-	-	56.2	-	-
COc1ccc(CNC(=O)Cn2c(=O)n(CCC(=O)N3CCCCC3)c(=O)c3sccc32)cc1	.	.	-	.	-	-
COC(=O)C1=C(C)NC2=C(C(=O)CCC2)C1c1cn(Cc2ccc(Br)cc2)nc1-c1ccccc1 (stereo unspecified)	-	-	-	-	-	-
COc1ccc(NC(=O)c2cccc(Oc3ccc([N+](=O)[O-])cc3Cl)c2)cc1	-	-	-	-	-	-
